Where a SMILES comes first, the peptide text is derived from it. [ ]: non-standard residue; d: D form. The star is where a group is joined. Guanidinoacetyl = N=C(N)NCC(=O)*; NMeI = CC[C@H](C)[C@H](NC)C(=O)O; Me2Gly = CN(C)CC(=O)*; Sar = CNCC(=O)O
Assays:
[1] = test system: Rattus norvegicus; experiment: Pressor activity in ganglion-blocked vagotomized rat administered as bolus injection relative to [Asp1,Ile8]angiotension 2; format: functional
How it was run: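 Vagotomized, ganglion-blocked rats received a bolus injection of the analogue. Pressor activity is expressed as percent relative to [Asp¹,Ile⁸]angiotensin II, set at 100.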

[2] = test system: Rattus norvegicus; experiment: Pressor activity in ganglion-blocked vagotomized rat assessed as rise in blood pressure at 250 ng/kg/min, iv administered as infusion measured after 3 mins relative to control; format: functional
How it was run: (§1)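 Vagotomized, ganglion-blocked rats were infused with the analogue. Rise in blood pressure (mmHg) was read at 3, 10 and 30 min of infusion. Values are mean ± error over several rats per analogue.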

[3] = test system: Rattus norvegicus; experiment: Pressor activity in ganglion-blocked vagotomized rat assessed as angiotensin 2 ED20 at 250 ng/kg/min, iv administered as infusion measured during infusion
[4] = test system: Rattus norvegicus; experiment: Pressor activity in ganglion-blocked vagotomized rat assessed as rise in angiotensin 2 ED20 at 250 ng/kg/min, iv administered as infusion measured during infusion relative to untreated control
[5] = test system: Rattus norvegicus; experiment: Pressor activity in ganglion-blocked vagotomized rat assessed as rise in blood pressure at 250 ng/kg/min, iv administered as infusion measured after 30 mins relative to control; format: functional; how it was run: as §1
[6] = species on record: Oryctolagus cuniculus; experiment: Binding affinity to angiotensin 2 receptor in rabbit aortic strip
How it was run: (§2)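 Rabbit aortic strips; the antagonist opposes angiotensin II-induced contraction. pA₂ is the negative log molar antagonist concentration that reduces the effect of a doubled agonist concentration to that of a single one. It is derived as pA₂ = (log K₂)/n, where n is the slope of log(dose ratio − 1) vs. −log antagonist concentration and K₂ is the y-intercept.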

[7] = Antagonist activity at angiotensin 2 receptor in rabbit aortic strip assessed as inhibition of contractile activity; settings: Oryctolagus cuniculus; read-out: pA2 (converted); how it was run: as §2
[8] = test system: Rattus norvegicus; experiment: Pressor activity in ganglion-blocked vagotomized rat assessed as rise in blood pressure at 250 ng/kg/min, iv administered as infusion measured after 10 mins relative to control; format: functional; how it was run: as §1
[9] = test system: Rattus norvegicus; experiment: Pressor activity in ganglion-blocked vagotomized rat assessed as rise in blood pressure at 250 ng/kg/min, iv administered as infusion measured after 10 mins relative to control
[10] = test system: Rattus norvegicus; experiment: Pressor activity in ganglion-blocked vagotomized rat assessed as rise in blood pressure at 250 ng/kg/min, iv administered as infusion measured after 30 mins relative to control
[11] = test system: Rattus norvegicus; experiment: Pressor activity in ganglion-blocked vagotomized rat assessed as rise in blood pressure at 250 ng/kg/min, iv administered as infusion measured after 3 mins relative to control

Compound: CC[C@H](C)[C@H](NC(=O)[C@H](Cc1ccc(O)cc1)NC(=O)[C@@H](NC(=O)[C@H](CCCNC(=N)N)NC(=O)CNC)C(C)C)C(=O)N[C@@H](Cc1cnc[nH]1)C(=O)N1CCC[C@H]1C(=O)N[C@H](C(=O)O)[C@@H](C)OC
- Ratio [1]: 0.48
- Activity [2]: 13.82 mmHg
- ED20 [3]: 95.26 ng
- Ratio [4]: 62.52
- Activity [5]: 15.06 mmHg
- log K [6]: 8.39
- Kb [7]: 1.74 nM
- Activity [8]: 15.88 mmHg

Compound: CC[C@H](C)[C@H](NC(=O)[C@H](Cc1ccc(O)cc1)NC(=O)[C@@H](NC(=O)[C@H](CCCNC(=N)N)NC(=O)CNC)C(C)C)C(=O)N[C@@H](Cc1cnc[nH]1)C(=O)N1CCC[C@H]1C(=O)N[C@@H](COC)C(=O)O
- Ratio [1]: 0.49
- Activity [2]: 15.66 mmHg
- ED20 [3]: 37 ng
- Ratio [4]: 24.04
- Activity [5]: 11.16 mmHg
- log K [6]: 5.58
- Kb [7]: 0.219 nM
- Activity [8]: 16.16 mmHg

Compound: CC[C@H](C)[C@H](NC(=O)[C@H](Cc1ccc(O)cc1)NC(=O)[C@@H](NC(=O)[C@H](CCCNC(=N)N)NC(=O)CNC(=N)N)C(C)C)C(=O)N[C@@H](Cc1cnc[nH]1)C(=O)N1CCC[C@H]1C(=O)N[C@H](C(=O)O)[C@@H](C)O (Guanidinoacetyl-RVYIHPT-OH)
- Ratio [1]: 0.15
- Activity [9]: 0.75 mmHg
- ED20 [3]: 1.14 ng
- Ratio [4]: 1.02
- Activity [10]: 3.5 mmHg
- log K [6]: 2.12
- Kb [7]: 58.9 nM
- Activity [11]: 0.5 mmHg

Compound: CC[C@H](C)[C@H](NC)C(=O)N[C@@H](CCCNC(=N)N)C(=O)N[C@H](C(=O)N[C@@H](Cc1ccc(O)cc1)C(=O)N[C@H](C(=O)N[C@@H](Cc1cnc[nH]1)C(=O)N1CCC[C@H]1C(=O)N[C@H](C(=O)O)[C@@H](C)O)[C@@H](C)CC)C(C)C (H-[NMeI]RVYIHPT-OH)
- Ratio [1]: 0.12
- Activity [9]: 6.66 mmHg
- ED20 [3]: 3.59 ng
- Ratio [4]: 2.37
- Activity [10]: 8.05 mmHg
- log K [6]: 2.48
- Kb [7]: 20.9 nM
- Activity [11]: 4.33 mmHg

Compound: CC[C@H](C)[C@H](NC(=O)[C@H](Cc1ccc(O)cc1)NC(=O)[C@@H](NC(=O)[C@H](CCCN=C(N)N)NC(=O)CNC)C(C)C)C(=O)N[C@@H](Cc1c[nH]cn1)C(=O)N1CCC[C@H]1C(=O)N[C@H](C(=O)O)[C@@H](C)O (H-[Sar]RVYIHPT-OH)
- Ratio [1]: 0.6
- Activity [2]: 9.46 mmHg
- ED20 [3]: 44.55 ng
- Ratio [4]: 26.9
- Activity [5]: 9.2 mmHg
- log K [6]: 8.1
- Kb [7]: 1.62 nM
- Activity [8]: 9.66 mmHg

Compound: CC[C@H](C)[C@H](NC(=O)[C@H](Cc1ccc(O)cc1)NC(=O)[C@@H](NC(=O)[C@H](CCCNC(=N)N)NC(=O)CN(C)C)C(C)C)C(=O)N[C@@H](Cc1cnc[nH]1)C(=O)N1CCC[C@H]1C(=O)N[C@H](C(=O)O)[C@@H](C)O (Me2Gly-RVYIHPT-OH)
- Ratio [1]: 0.38
- Activity [2]: 7.5 mmHg
- ED20 [3]: 7.7 ng
- Ratio [4]: 4.49
- Activity [5]: 11.71 mmHg
- log K [6]: 2.83
- Kb [7]: 29.5 nM
- Activity [8]: 12.57 mmHg

Compound: H-RVYIHPT-OH
- Ratio [1]: 0.24
- Activity [9]: 1.5 mmHg
- ED20 [3]: 3.01 ng
- Ratio [4]: 1.47
- Activity [10]: 4.5 mmHg
- log K [6]: 2.83
- Kb [7]: 29.5 nM
- Activity [11]: 0.5 mmHg

Source: ChEMBL document CHEMBL3244219, “Synthesis of [1-sarcosine, 8-O-methylserine]angiotensin II and 1-substituted analogues of [8-threonine]angiotensin II as antagonists of angiotensin II” (J Med Chem, 1977)
